Source: ChEMBL document CHEMBL4689842, “EUbOPEN Chemogenomics Library wave 1” (2021)

Tested on: HEK-293T
Experiment: Multiplex assay against HEK293T;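 as to Population Tubulin-Different-Phenotype (%): share of the cells with healthy nuclei that show this phenotype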
Type: toxicity, cell-based
Conditions: human
How it was run: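 Imaging took place on a CQ1 microscope at 37°C and 5% CO2 once compound had been added to live cells stained at seeding with Hoechst33342, BioTracker Green Microtubule Cytoskeleton Dye, MitoTracker Red and Annexin V Alexa Fluor 680. CellPathfinder machine-learning gating classed cells as Hoechst high-intensity objects or normal cells, classed normal cells as having healthy, pyknosed or fragmented nuclei, and classed pyknosed cells as mitotic or apoptotic. Tubulin, mitochondrial-mass and membrane-permeability phenotypes are per cents of the healthy-nucleus cells.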

[1] = 12 h, 1 µM, compound concentration 1 uM, replicate 1
[2] = 12 h, 1 µM, compound concentration 1 uM, replicate 2
[3] = 12 h, 10 µM, compound concentration 10 uM, replicate 1
[4] = 12 h, 10 µM, compound concentration 10 uM, replicate 2
[5] = 24 h, 1 µM, compound concentration 1 uM, replicate 1
[6] = 24 h, 1 µM, compound concentration 1 uM, replicate 2
[7] = 24 h, 10 µM, compound concentration 10 uM, replicate 1
[8] = 24 h, 10 µM, compound concentration 10 uM, replicate 2

## Cc1nc(N2CC[C@H](O)C2)ncc1-c1cc(C(F)(F)F)cc2[nH]ncc12
[1]
  Population Apoptotic (%): 20%
  Population Fragmented Nuclei (%): 9%
  Population Healthy Nuclei (%): 70%
  Population Hoechst High Intensity Objects (%): 7%
  Population Membrane Permeable-Phenotype (%): 3%
  Population Mitochondria Different-Phenotype (%): 7%
  Population Mitotic Cells (%): 79%
  Population Normal (%): 92%
  Population Pyknosed Nuclei (%): 20%
  Population Tubulin-Different-Phenotype (%): 5%
  Total Cell Count: 628
[2]
  Population Apoptotic (%): 8%
  Population Fragmented Nuclei (%): 7%
  Population Healthy Nuclei (%): 87%
  Population Hoechst High Intensity Objects (%): 2%
  Population Membrane Permeable-Phenotype (%): 1%
  Population Mitochondria Different-Phenotype (%): 10%
  Population Mitotic Cells (%): 91%
  Population Normal (%): 97%
  Population Pyknosed Nuclei (%): 4%
  Population Tubulin-Different-Phenotype (%): 9%
  Total Cell Count: 1293
[3]
  Population Apoptotic (%): 24%
  Population Fragmented Nuclei (%): 11%
  Population Healthy Nuclei (%): 70%
  Population Hoechst High Intensity Objects (%): 9%
  Population Membrane Permeable-Phenotype (%): 4%
  Population Mitochondria Different-Phenotype (%): 4%
  Population Mitotic Cells (%): 75%
  Population Normal (%): 90%
  Population Pyknosed Nuclei (%): 18%
  Population Tubulin-Different-Phenotype (%): 3%
  Total Cell Count: 699
[4]
  Population Apoptotic (%): 5%
  Population Fragmented Nuclei (%): 7%
  Population Healthy Nuclei (%): 88%
  Population Hoechst High Intensity Objects (%): 1%
  Population Membrane Permeable-Phenotype (%): 1%
  Population Mitochondria Different-Phenotype (%): 8%
  Population Mitotic Cells (%): 94%
  Population Normal (%): 98%
  Population Pyknosed Nuclei (%): 4%
  Population Tubulin-Different-Phenotype (%): 4%
  Total Cell Count: 1684
[5]
  Population Apoptotic (%): 22%
  Population Fragmented Nuclei (%): 7%
  Population Healthy Nuclei (%): 79%
  Population Hoechst High Intensity Objects (%): 5%
  Population Membrane Permeable-Phenotype (%): 5%
  Population Mitochondria Different-Phenotype (%): 4%
  Population Mitotic Cells (%): 77%
  Population Normal (%): 94%
  Population Pyknosed Nuclei (%): 12%
  Population Tubulin-Different-Phenotype (%): 11%
  Total Cell Count: 702
[6]
  Population Apoptotic (%): 3%
  Population Fragmented Nuclei (%): 17%
  Population Hoechst High Intensity Objects (%): 2%
  Population Membrane Permeable-Phenotype (%): 4%
  Population Mitochondria Different-Phenotype (%): 3%
  Population Mitotic Cells (%): 96%
  Population Normal (%): 97%
  Population Pyknosed Nuclei (%): 2%
  Population Tubulin-Different-Phenotype (%): 14%
  Total Cell Count: 1975
[7]
  Population Apoptotic (%): 28%
  Population Fragmented Nuclei (%): 10%
  Population Healthy Nuclei (%): 80%
  Population Hoechst High Intensity Objects (%): 5%
  Population Membrane Permeable-Phenotype (%): 12%
  Population Mitochondria Different-Phenotype (%): 1%
  Population Mitotic Cells (%): 71%
  Population Normal (%): 94%
  Population Pyknosed Nuclei (%): 9%
  Population Tubulin-Different-Phenotype (%): 6%
  Total Cell Count: 840
[8]
  Population Apoptotic (%): 6%
  Population Fragmented Nuclei (%): 21%
  Population Healthy Nuclei (%): 75%
  Population Hoechst High Intensity Objects (%): 2%
  Population Membrane Permeable-Phenotype (%): 5%
  Population Mitotic Cells (%): 93%
  Population Normal (%): 97%
  Population Pyknosed Nuclei (%): 2%
  Population Tubulin-Different-Phenotype (%): 5%
  Total Cell Count: 2845
